# Experimental data taken from ChEMBL document CHEMBL1250451, “Mechanistic insights into a Ca2+-dependent family of alpha-mannosidases in a human gut symbiont” (Nat Chem Biol, 2010).
# T1: Alpha-1,2-mannosidase (BT_2199) (Bacteroides thetaiotaomicron, UniProt Q8A5N9)
# T1 sequence (Q8A5N9 whole entry): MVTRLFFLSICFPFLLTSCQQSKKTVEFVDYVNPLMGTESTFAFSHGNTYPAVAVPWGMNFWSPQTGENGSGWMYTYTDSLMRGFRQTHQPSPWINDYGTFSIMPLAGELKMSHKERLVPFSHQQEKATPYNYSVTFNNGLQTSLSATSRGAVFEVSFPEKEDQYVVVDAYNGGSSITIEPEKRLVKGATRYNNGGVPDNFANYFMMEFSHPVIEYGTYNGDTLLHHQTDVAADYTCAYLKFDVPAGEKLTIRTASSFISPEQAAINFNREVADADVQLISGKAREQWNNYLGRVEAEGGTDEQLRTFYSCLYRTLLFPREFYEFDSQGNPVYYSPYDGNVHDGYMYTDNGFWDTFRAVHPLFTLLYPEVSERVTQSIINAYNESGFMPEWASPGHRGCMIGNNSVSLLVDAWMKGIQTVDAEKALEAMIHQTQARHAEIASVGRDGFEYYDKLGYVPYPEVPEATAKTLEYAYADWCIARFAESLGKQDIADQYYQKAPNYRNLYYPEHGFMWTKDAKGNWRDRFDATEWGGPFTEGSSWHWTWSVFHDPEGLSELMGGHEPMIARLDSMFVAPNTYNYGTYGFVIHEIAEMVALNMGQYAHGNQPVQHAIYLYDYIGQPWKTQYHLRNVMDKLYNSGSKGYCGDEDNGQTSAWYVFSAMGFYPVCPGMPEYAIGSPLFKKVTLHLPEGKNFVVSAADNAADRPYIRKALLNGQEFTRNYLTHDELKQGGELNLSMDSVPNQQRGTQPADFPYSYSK
# Assays:
# Assay type in all cases: protein assay; call rule not given here
# [1] = biological target: T1, Alpha-1,2-mannosidase (BT_2199); experiment: Inhibition of Bacteroides thetaiotaomicron GH92 alpha-mannosidase 2199 assessed as reduction of mannose release using 4NP-mannopyranoside substrate
# Summary of the method: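 Recombinant enzymes expressed in E. coli. Bt3990 was purified by IMAC, anion exchange and size exclusion; Bt2199 by IMAC only. Ki was measured with at least five inhibitor concentrations at a substrate concentration ≪ Km for each enzyme. Ki was taken as the x-axis intercept of a plot of […] against inhibitor concentration.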
# [2] = substrate: O=[N+]([O-])c1ccc(O[C@H]2O[C@H](CO)[C@@H](O)[C@H](O)[C@@H]2O)cc1; experiment: Ratio of Kcat to Km for Bacteroides thetaiotaomicron GH92 alpha-mannosidase GH92 alpha-mannosidase 3527 assessed as mannose release after 16 hrs by HPLC
# [3] = substrate: O=[N+]([O-])c1ccc(O[C@H]2O[C@H](CO)[C@@H](O)[C@H](O)[C@@H]2O)cc1; experiment: Activity of Bacteroides thetaiotaomicron GH92 alpha-mannosidase GH92 alpha-mannosidase 3527 assessed as mannose release after 16 hrs by HPLC
# [4] = substrate: O=[N+]([O-])c1ccc(O[C@H]2O[C@H](CO)[C@@H](O)[C@H](O)[C@@H]2O)cc1; experiment: Activity of Bacteroides thetaiotaomicron GH92 alpha-mannosidase GH92 alpha-mannosidase 1769 assessed as mannose release after 16 hrs by HPLC
# [5] = substrate: O=[N+]([O-])c1ccc(O[C@H]2O[C@H](CO)[C@@H](O)[C@H](O)[C@@H]2O)cc1; experiment: Ratio of Kcat to Km for Bacteroides thetaiotaomicron GH92 alpha-mannosidase GH92 alpha-mannosidase 1769 assessed as mannose release after 16 hrs by HPLC
# [6] = substrate: O=[N+]([O-])c1ccc(O[C@H]2O[C@H](CO)[C@@H](O)[C@H](O)[C@@H]2O)cc1; experiment: Ratio of Kcat to Km for Bacteroides thetaiotaomicron GH92 alpha-mannosidase GH92 alpha-mannosidase 3773 assessed as mannose release after 16 hrs by HPLC
# [7] = substrate: O=[N+]([O-])c1ccc(O[C@H]2O[C@H](CO)[C@@H](O)[C@H](O)[C@@H]2O)cc1; experiment: Activity of Bacteroides thetaiotaomicron GH92 alpha-mannosidase GH92 alpha-mannosidase 3773 assessed as mannose release after 16 hrs by HPLC
# [8] = substrate: O=[N+]([O-])c1ccc(O[C@H]2O[C@H](CO)[C@@H](O)[C@H](O)[C@@H]2O)cc1; experiment: Ratio of Kcat to Km for Bacteroides thetaiotaomicron GH92 alpha-mannosidase GH92 alpha-mannosidase 2629 assessed as mannose release after 16 hrs by HPLC
# [9] = substrate: O=[N+]([O-])c1ccc(O[C@H]2O[C@H](CO)[C@@H](O)[C@H](O)[C@@H]2O)cc1; experiment: Activity of Bacteroides thetaiotaomicron GH92 alpha-mannosidase GH92 alpha-mannosidase 2629 assessed as mannose release after 16 hrs by HPLC
# [10] = substrate: O=[N+]([O-])c1ccc(O[C@H]2O[C@H](CO)[C@@H](O)[C@H](O)[C@@H]2O)cc1; experiment: Activity of Bacteroides thetaiotaomicron GH92 alpha-mannosidase GH92 alpha-mannosidase 2111 assessed as mannose release after 16 hrs by HPLC
# [11] = substrate: O=[N+]([O-])c1ccc(O[C@H]2O[C@H](CO)[C@@H](O)[C@H](O)[C@@H]2O)cc1; experiment: Ratio of Kcat to Km for Bacteroides thetaiotaomicron GH92 alpha-mannosidase GH92 alpha-mannosidase 2111 assessed as mannose release after 16 hrs by HPLC
molecule,measurement,setting,value
O=C1N[C@@H]2[C@@H](O)[C@@H](O)[C@H](O)[C@@H](CO)N2C1=O [KIFUNENSINE],Ki,[1],230 µM
"Alpha-1,2-mannosidase (BT_3527) (Bacteroides thetaiotaomicron), Q8A1Y1 (protein) MKKLALLAFTLFSAWNMDAKTITGPVDYVSPLVGTQSKHALSTGNTYPAIALPWGMNFWVPQTGKMGDGWAYTYDADKIRGFKQTHQPSPWINDYGQFSIMPITGKAVFDQDQRASWFSHKAETATPYYYKVYLADHDVVTEIAPTERAAAFRFTFPENDHSYVVVDAFDNGSFVKVIPSENKIIGYTTKNSGGVPANFKNYFVLEFDKPFTYTAAVANGNIDTNKLEANDKHAGALIGFKTRKGEQVNVRVASSFISPEQAELNLKELGKDNIDQIAAKGRKVWNDVLGRIEVEDDDIDHLRTFYSCLYRSVLFPRSFYEIDAKGDIVHYSPYNGEVLPGYMFTDTGFWDTFRCLFPFLNLMYPSMNMKMQEGLVNTYKESGFLPEWASPGHRGCMVGNNSASVVADAYLKGLKGYDIETLWEAVKHGANAVHPQVSSTGRLGYDYYNKLGYVPYNVGINENAARTLEYAYNDWCIYQLGKALNKPKKEIEIFAKRAMNYKNLYDPEHKLMRGKNEDGKFQSPFNPLKWGDAFTEGNSWHYTWSVFHDPQGLIDLMGGKDGFNQMMDSVFILPPVFDDSYYGGVIHEIREMQIMNMGNYAHGNQPIQHMLYMYNYSGQPWKAQHWIREVMDKLYTPAPDGYCGDEDNGQTSAWYVFSAMGFYPVCPGTDEYILGTPYFKQMKLHLENGKTVTISAPNNGDDKRYISSMTLNGKDHTKNYVTHEDLMNGASITFKMDSKPNEQRGTKETDFPYSFSNEFKKKK",kcat/Km,[2],Not Active
same,Km,[3],Not Active
same,kcat,[3],Not Active
"Alpha-1,2-mannosidase (BT_1769) (Bacteroides thetaiotaomicron), Q8A6V7 (protein) MKLTHILASAAIISTLSACNGSLQTADRTPVDYVNPYIGNISHLLVPTFPTIQLPNSMLRVYPERADYTSELLKGLPLIVTNHRERSAFNFSPYQGEKLRPVITYNYDNEHITPYSFDVELDDNRMKAEYALSHQSAIYRITYEADKPAYLIVNSRNGSIHANENFISGRQQLNDNTNVYVYIEAQEKPISAGILENGTIETSKDNAEGANACAAWRFADGTTTVNLRYGISFISEEQAEKNLHRELKDYNIKALAEAGRQIWNETLGRIQVEGGTEDDKTVFYSSFYRTFERPICMSEGGRYFSAFDGKVHEDNGTPFYTDDWIWDTYRAAHPLRTLIDQQKEEDIIASYLRMAEQMGNMWMPTFPEVTGDTRRMNSNHAVATVADALAKGLKVDTAKAYEACRKGIEEKTLAPWSGAPAGWLDNFYRENGYIPALRVDEPENDPNVHPFEKRQPVAVTLGTSYDQWCLSRIAQALNKKEEAEYYLKCSYNYRNLYNKETAFFHPKDKEGQWIEPFDYRFPGGMGAREYYGENNGWVYRWDVPHNVADLISLMGGNEQFIANLDRTFTEPLGRSKYAFYAKLPDHTGNVGQFSMANEPSLHVPYLYNYAGQPWKTQKRIRQMLKTWFRNDLMGIPGDEDGGGMTSFVVFSSLGFYPVTPGLPAYTIGSPLFTDAKIRLSNGAVFEIEAKNASTDNKYIQSATLNGKEWNKSWFSHDDLMSGGKLVLVMGNKPNKTWASGAEDVPPSLEIK",Km,[4],Not Active
same,kcat,[4],Not Active
same,kcat/Km,[5],Not Active
"Alpha-1,2-mannosidase, putative (BT_3773) (Bacteroides thetaiotaomicron), Q8A193 (protein) MNAFKLLMAASCFLGLATSGVAKQDYSKSEGLLQYVDPYIGSGFHGHVFVGTSVPYGMVQLGPNNIHKGWDWCSGYHYSDSILIGFSHTHLSGTGCTDLGDILIMPLNEIRTPRGNQDDIRDGYASKYSHDNEIARPEYYSLILDRYNIKAELTATDRVGFHRYTYPEGKPVSILIDLREGNGSNAYDSYIRKVDDYTVEGYRYVRGWSPSRKVYFVLKSDQKIEKFTAYDDNTPKLWDQLKVESVKSVLTFGNVKEVKIKVAISSVSCDNAAMNLQAELSHWDFDKVVKMSSDRWNKQLDKMTVESDDEAAKRVFYTAHYHTMIAPTLYCDVNGEYRGMNDMIYTDPKKANYTTLSLWDTYRALNPLMTIIQPEMVDNVINSMLSIYRQQDKLPIWPLMSGETNCMPGYSSVPVIADAYLKGFTGFDAEEALTAMKATATYEGQNGVPYVMAKGYIPADKIHEATSIAMEYAVDDWGIAAMAQKMGKTADYETFSKRAHYYKNYFDSSIHFIRPKLEDGSWRTPYDPARSIHGVGDFCEGNGWQYTFFAPQDPYGLISLFGGDKPFTSKLDSFFTNNDSMGEGASSDITGLIGQYAHGNEPSHHIAYLYTYAGEQWKTAEKVRFIMSDFYTDQPDGIIGNEDCGQMSAWYLLSAMGFYQVNPSDGVFAFGSPRFKKIEVKVRGGKVFTVEAPNNSKDNIYIQKVYLNGKPYHKSYITYDDIINGSTLKFEMGKKPAKNFGKASANRPIVLNK",kcat/Km,[6],Not Active
same,Km,[7],Not Active
same,kcat,[7],Not Active
"Alpha-1,2-mannosidase (BT_2629) (Bacteroides thetaiotaomicron), Q8A4H0 (protein) MKTHFSFKHLLFLGGAVLYSLQSSAVKNPVDYVSTLIGTQSKFELSTGNTYPATALPWGMNFWTPQTGKMGDGWAYTYDADKIRGFKQTHQPSPWMNDYGQFAIMPITGGLVFDQDRRASWFSHKAEVAKPYYYKVYLADHDVTTELAPTERAVMFRFTYPETKNAYVIVDAFDKGSYVKVIPEENKIIGYSTKNSGGVPENFKNYFVIQFDKPFTFVSTVFENNILPNETEAKGNHTGAVIGFATKKGEIVHARVASSFISPEQAELNLKELGKNSFDQLVANGREIWNREMSKIEIEDDNIDNLRTFYSCLYRSMLFPRSFYEIDAKGQVMHYSPYNGEVRPGYMFTDTGFWDTFRCLFPFLNLMYPSMNQKMQEGLVNTYKESGFLPEWASPGHRDCMVGNNSASVVADAYIKGLRGYDIETLWEALKHGANAHLRGTASGRLGYESYNQLGYVANNIGIGQNVARTLEYAYNDWAIYTLGKKLGKPENEIDIYKKHALNYKNVYHPERKLMVGKDNKGVFNPNFDAVDWSGEFCEGNSWHWSFCVFHDPQGLINLMGGKKEFNAMMDSVFVISGKLGMESRGMIHEMREMQVMNMGQYAHGNQPIQHMVYLYNYSSEPWKAQYWIREIMNKLYTAGPDGYCGDEDNGQTSAWYVFSALGFYPVCPGTDEYIIGTPLFKSAKLHLENGKTITIKADNNQLDNRYIKEMKVNGKSQTRNFLTHDQLIKGANIQFQMSPVPNKQRGTTEKDVPYSLSFE",kcat/Km,[8],Not Active
same,Km,[9],Not Active
same,kcat,[9],Not Active
"Alpha-1,2-mannosidase (BT_2111) (Bacteroides thetaiotaomicron), Q8A5X5 (protein) MKRIPLSLFTFLFLLSGLCAAPTKTVWQIGEKNHSASELALSPDKYKEFLANDFGWEDRFYIIGLSSPQKDFPYVLPGPADHWGGTSYTAGIRTHVLNILFGMKEVPETDSWKLIIDLLDTHHELPALFKITINGKSWKYALPKGSGKSIDGDYSQIKPHTIEIPLNSGVIRKGSNSIALTSLEGSWILFDDIRLMGPDNAELNEVNKSVYLRDVKAADFQTTSPVAQPLLVDIEHLSGHPLLEVKVDGKKILEQRLEKGRYILEAPMPVVKSPKTSHYIISADGAILDKGMIRRAPHNTITLADYIDTRMGTAHSRWMIAPGTWMPFSMVKLSPDNQDSGWQSGYDPSFESIGTFSHIHEWTMAGLGIMPANGPLKTEIGSQSSLVKDANSYRSAIDKTSEETKVGYYKVDLTDYQIKAELTATSRCGFQRYTYPQDKDARVMIDLKIPSEYDYQIVEGSVKQTGARRIEGFSKQLSKNVWSADADQNYTIYFVIEFNKDIKKFGGWHDHTLWETDTMTAHYPQRFGCYAEFDTTDHPEVMVRSGISYVDMAGASNNLSNEITEPFGWNFEAVHKHQSDSWNNILNRVRIYSNDYREKVRFYTNLYRAFCRNTFSDADRRWVDAAGNIQKLDDPDAVALGCDAFWNTFWNLNQVWNLIAPEWSSRWVKSQLAMYDANGWLAKGPSGMKYIPVMVGEHEIPLLVSTYQMGIRNYDAEKMFRAIVKMQTTPAQRVANGFAGNRDLETYLQHQYVPADKGRFSNTLEYSYDDWTVSQLAKALGKEEYYRTFSNRGNWWKNAINPATGYAQMRYSNGEWEKNFDPFKSGANHHYVEGNAWQLTFFVPQNVPALTEIIGKELFIDRLSWGFKASEPWRYNAPGDQYWDFPVVQGNQQSMHFAFLFNWAGQPWQTQRWSRSIIDRYYGFDTSNAYLGDEDQGQMSAWFVMAALGLFQTDGGCNAEPVYELGSPLFEKIKIDLGKHFGRGKQFIIKASNTSRENKYIQSAKLNGKKLNSFKFPAKELLKGGTLELEMGDRPNKNWGIK",Km,[10],Not Active
same,kcat,[10],Not Active
same,kcat/Km,[11],Not Active
